The values below come from ChEMBL document CHEMBL3232836, “Discovery of 4-anilino α-carbolines as novel Brk inhibitors” (Bioorg Med Chem Lett, 2014).

The structures appear in SMILES notation.

For test [1], the target named is Protein-tyrosine kinase 6 (Homo sapiens, UniProt Q13882). Briefly: Inhibition of Brk (unknown origin) using [gamma-33P]-ATP after 60 mins by scintillation counting.
For a further test, the system named is MCF7. In words: Antiproliferative activity against human MCF7 cells by sulfur rhodamine assay. Type of test: functional.
The nature of test [2]: Antiproliferative activity against human Hs 578T cells by sulfur rhodamine assay. Format: functional.
The nature of test [3]: Antiproliferative activity against human BT549 cells by sulfur rhodamine assay. Type of test: functional. The note with it: BT-549.
The target in test [4] is MAP kinase-activated protein kinase 3 (Homo sapiens, UniProt Q16644). In words: Inhibition of human MAPKAPK3.
Test [5] addresses Calcium/calmodulin-dependent protein kinase type IV (Homo sapiens, UniProt Q16566). In words: Inhibition of human CAMK4.
For test [6], the target named is Serine/threonine-protein kinase Nek2 (Homo sapiens, UniProt P51955). In words: Inhibition of human NEK2.
In test [7] the target is Serine/threonine-protein kinase Nek1 (Homo sapiens, UniProt Q96PY6). Briefly: Inhibition of human NEK1.
The target in test [8] is Serine/threonine-protein kinase pim-2 (Homo sapiens, UniProt Q9P1W9). Briefly: Inhibition of human PIM2.
Test [9] addresses MAP kinase-activated protein kinase 5 (Homo sapiens, UniProt Q8IW41). Briefly: Inhibition of human MAPKAPK5.
Test [10] deals with Serine/threonine-protein kinase MARK1 (Homo sapiens, UniProt Q9P0L2). Briefly: Inhibition of human MARK1.
For test [11], the target named is MAP/microtubule affinity-regulating kinase 3 (Homo sapiens, UniProt P27448). In words: Inhibition of human MARK3. Summed up: (§1)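 Radiometric kinase assay in FlashPlates. Test compound was added from a 10% DMSO solution and ATP from an aqueous solution. The reaction was stopped with 2% (v/v) phosphoric acid, and plates were aspirated and washed with water or 0.9% NaCl. ³³Pi incorporation was read on a microplate scintillation counter.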

A short description of test [12]: Inhibition of human MARK5.
Test [13] addresses RAC-alpha serine/threonine-protein kinase (Homo sapiens, UniProt P31749). Briefly: Inhibition of human AKT1.
In test [14] the target is RAC-beta serine/threonine-protein kinase (Homo sapiens, UniProt P31751). Briefly: Inhibition of human AKT2.
Test [15] has as its target RAC-gamma serine/threonine-protein kinase (Homo sapiens, UniProt Q9Y243). Briefly: Inhibition of human AKT3. The essentials:
as §1

The target of another test is Myotonin-protein kinase (Homo sapiens, UniProt Q09013). In words: Inhibition of human DMPK.
In test [16] the target is Serine/threonine-protein kinase VRK1 (Homo sapiens, UniProt Q99986). Briefly: Inhibition of human VRK1.
Test [17] has as its target Serine/threonine-protein kinase 24 (Homo sapiens, UniProt Q9Y6E0). In words: Inhibition of human MST3. The essentials:
as §1

For test [18], the target named is Serine/threonine-protein kinase 26 (Homo sapiens, UniProt Q9P289). In words: Inhibition of human MST4.
The target in test [19] is Serine/threonine-protein kinase PAK 1 (Homo sapiens, UniProt Q13153). In words: Inhibition of human PAK1.
Test [20] concerns the target Serine/threonine-protein kinase PAK 2 (Homo sapiens, UniProt Q13177). Briefly: Inhibition of human PAK2. Summed up: as §1
In test [21] the target is Serine/threonine-protein kinase PAK 3 (Homo sapiens, UniProt O75914). In words: Inhibition of human PAK3.
Test [22] has as its target Mitogen-activated protein kinase 3 (Homo sapiens, UniProt P27361). Briefly: Inhibition of human ERK1. Summed up:
as §1

The target in test [23] is Mitogen-activated protein kinase 1 (Homo sapiens, UniProt P28482). Briefly: Inhibition of human ERK2.
Test [24] concerns the target Glycogen synthase kinase-3 beta (Homo sapiens, UniProt P49841). Briefly: Inhibition of human GSK3beta.
Test [25] addresses Mitogen-activated protein kinase 8 (Homo sapiens, UniProt P45983). In words: Inhibition of human JNK1.
Test [26] addresses Mitogen-activated protein kinase 10 (Homo sapiens, UniProt P53779). In words: Inhibition of human JNK3.
Test [27] addresses Homeodomain-interacting protein kinase 2 (Homo sapiens, UniProt Q9H2X6). Briefly: Inhibition of human HIPK2.
Test [28] addresses Homeodomain-interacting protein kinase 1 (Homo sapiens, UniProt Q86Z02). Briefly: Inhibition of human HIPK1.
The target of test [29] is Homeodomain-interacting protein kinase 3 (Homo sapiens, UniProt Q9H422). Briefly: Inhibition of human HIPK3.
The target in test [30] is Tyrosine-protein kinase JAK3 (Homo sapiens, UniProt P52333). Briefly: Inhibition of human JAK3. The essentials:
as §1

Test [31] deals with Proto-oncogene tyrosine-protein kinase Src (Homo sapiens, UniProt P12931). In words: Inhibition of human Src.
Sequence of Proto-oncogene tyrosine-protein kinase Src (P12931 2-536 limits assumed): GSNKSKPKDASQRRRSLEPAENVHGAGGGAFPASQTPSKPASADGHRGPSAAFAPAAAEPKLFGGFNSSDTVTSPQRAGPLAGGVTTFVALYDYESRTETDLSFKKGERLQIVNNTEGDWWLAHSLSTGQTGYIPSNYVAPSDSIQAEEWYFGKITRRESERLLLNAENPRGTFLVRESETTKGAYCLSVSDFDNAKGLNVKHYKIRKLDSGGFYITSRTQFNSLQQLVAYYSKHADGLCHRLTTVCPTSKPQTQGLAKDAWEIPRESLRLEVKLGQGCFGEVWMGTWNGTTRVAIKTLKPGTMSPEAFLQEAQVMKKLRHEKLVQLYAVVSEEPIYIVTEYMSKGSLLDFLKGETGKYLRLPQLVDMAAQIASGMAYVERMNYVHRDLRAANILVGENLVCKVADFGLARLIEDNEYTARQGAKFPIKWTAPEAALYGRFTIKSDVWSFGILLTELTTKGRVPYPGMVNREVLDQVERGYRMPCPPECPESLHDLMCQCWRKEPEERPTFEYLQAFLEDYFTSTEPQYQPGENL

Sequence of Protein-tyrosine kinase 6 (Q13882 whole entry): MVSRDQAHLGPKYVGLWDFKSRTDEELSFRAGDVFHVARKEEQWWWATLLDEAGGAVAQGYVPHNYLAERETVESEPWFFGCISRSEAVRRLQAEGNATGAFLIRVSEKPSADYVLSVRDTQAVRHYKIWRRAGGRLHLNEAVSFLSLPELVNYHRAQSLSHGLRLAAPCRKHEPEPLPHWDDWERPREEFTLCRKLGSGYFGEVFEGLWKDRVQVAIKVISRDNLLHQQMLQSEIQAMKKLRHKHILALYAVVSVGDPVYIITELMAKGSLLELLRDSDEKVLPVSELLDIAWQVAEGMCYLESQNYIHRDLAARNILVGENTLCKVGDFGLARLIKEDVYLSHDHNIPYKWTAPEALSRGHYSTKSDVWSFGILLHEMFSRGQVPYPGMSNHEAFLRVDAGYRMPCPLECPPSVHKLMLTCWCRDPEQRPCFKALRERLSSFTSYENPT
Sequence of Homeodomain-interacting protein kinase 2 (Q9H2X6 whole entry): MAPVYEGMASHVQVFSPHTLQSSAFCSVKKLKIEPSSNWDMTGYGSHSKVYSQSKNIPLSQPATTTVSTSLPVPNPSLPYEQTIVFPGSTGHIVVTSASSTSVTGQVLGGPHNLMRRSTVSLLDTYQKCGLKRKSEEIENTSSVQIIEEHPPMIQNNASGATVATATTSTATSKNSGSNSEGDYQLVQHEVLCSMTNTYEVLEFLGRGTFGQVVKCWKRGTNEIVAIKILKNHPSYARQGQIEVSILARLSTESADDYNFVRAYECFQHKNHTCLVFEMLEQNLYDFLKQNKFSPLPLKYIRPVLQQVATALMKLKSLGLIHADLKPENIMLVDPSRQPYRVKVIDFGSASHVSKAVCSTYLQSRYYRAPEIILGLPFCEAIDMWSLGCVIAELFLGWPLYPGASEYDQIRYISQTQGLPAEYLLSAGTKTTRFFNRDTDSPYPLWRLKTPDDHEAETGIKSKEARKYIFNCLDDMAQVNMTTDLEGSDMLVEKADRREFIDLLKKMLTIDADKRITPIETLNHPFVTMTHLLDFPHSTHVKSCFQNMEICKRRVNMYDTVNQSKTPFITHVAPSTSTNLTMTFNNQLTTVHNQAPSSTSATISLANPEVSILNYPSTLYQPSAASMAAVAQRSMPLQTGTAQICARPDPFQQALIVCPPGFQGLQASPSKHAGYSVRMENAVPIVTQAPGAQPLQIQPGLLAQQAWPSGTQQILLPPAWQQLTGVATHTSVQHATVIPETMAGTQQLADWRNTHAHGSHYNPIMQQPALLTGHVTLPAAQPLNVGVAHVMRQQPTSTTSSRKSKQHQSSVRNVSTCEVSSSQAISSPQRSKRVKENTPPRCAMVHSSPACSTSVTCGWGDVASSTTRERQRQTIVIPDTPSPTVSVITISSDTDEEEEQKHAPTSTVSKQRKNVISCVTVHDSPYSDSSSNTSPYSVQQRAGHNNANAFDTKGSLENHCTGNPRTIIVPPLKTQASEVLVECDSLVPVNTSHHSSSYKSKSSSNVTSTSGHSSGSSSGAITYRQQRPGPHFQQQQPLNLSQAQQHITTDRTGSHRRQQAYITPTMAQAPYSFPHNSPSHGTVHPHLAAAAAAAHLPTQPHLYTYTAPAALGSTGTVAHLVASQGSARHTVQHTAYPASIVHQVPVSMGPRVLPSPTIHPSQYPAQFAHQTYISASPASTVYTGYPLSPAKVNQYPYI
Sequence of Mitogen-activated protein kinase 1 (P28482 whole entry): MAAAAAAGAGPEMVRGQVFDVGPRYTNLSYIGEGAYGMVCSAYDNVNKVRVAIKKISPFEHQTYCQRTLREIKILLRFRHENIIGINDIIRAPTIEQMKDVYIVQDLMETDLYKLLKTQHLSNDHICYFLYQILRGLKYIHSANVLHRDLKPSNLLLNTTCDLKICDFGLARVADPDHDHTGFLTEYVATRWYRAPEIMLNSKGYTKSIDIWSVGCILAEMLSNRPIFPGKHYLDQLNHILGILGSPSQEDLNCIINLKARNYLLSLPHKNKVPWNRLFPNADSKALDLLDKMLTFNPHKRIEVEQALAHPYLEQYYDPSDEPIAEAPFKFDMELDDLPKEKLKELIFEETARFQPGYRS
Sequence of Serine/threonine-protein kinase MARK1 (Q9P0L2 whole entry): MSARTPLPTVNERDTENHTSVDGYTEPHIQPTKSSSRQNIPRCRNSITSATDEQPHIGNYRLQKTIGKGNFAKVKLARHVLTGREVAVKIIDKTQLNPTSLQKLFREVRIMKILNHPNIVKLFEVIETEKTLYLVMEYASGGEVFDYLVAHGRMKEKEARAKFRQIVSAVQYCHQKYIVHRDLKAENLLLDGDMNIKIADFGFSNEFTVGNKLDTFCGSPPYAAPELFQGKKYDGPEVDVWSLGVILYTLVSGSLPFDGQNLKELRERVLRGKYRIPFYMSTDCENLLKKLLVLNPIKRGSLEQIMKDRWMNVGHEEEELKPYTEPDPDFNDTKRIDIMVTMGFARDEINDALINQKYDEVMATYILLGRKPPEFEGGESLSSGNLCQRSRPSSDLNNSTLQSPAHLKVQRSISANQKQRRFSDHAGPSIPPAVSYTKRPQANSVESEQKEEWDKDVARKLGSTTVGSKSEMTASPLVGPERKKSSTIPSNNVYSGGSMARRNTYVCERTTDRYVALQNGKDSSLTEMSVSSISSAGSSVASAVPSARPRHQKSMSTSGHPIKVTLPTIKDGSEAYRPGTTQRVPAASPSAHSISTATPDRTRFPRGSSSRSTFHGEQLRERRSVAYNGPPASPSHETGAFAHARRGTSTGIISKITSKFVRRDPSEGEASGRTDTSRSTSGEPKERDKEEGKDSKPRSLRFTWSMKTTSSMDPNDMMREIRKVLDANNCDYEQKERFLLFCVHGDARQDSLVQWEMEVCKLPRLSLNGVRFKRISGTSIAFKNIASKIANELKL
Sequence of RAC-beta serine/threonine-protein kinase (P31751 whole entry): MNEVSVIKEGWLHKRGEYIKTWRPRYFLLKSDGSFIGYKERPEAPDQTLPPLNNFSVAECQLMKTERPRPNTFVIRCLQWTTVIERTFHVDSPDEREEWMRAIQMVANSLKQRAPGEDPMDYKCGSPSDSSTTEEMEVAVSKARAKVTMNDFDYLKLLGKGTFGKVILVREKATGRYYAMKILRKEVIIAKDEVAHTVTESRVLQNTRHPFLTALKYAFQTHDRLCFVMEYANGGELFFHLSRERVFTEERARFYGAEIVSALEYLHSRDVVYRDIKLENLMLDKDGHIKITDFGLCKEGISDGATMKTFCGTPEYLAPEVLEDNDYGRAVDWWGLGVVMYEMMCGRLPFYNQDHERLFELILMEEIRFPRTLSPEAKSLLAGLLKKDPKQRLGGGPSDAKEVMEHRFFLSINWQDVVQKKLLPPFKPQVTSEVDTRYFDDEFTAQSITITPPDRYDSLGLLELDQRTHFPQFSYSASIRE
Sequence of MAP/microtubule affinity-regulating kinase 3 (P27448 whole entry): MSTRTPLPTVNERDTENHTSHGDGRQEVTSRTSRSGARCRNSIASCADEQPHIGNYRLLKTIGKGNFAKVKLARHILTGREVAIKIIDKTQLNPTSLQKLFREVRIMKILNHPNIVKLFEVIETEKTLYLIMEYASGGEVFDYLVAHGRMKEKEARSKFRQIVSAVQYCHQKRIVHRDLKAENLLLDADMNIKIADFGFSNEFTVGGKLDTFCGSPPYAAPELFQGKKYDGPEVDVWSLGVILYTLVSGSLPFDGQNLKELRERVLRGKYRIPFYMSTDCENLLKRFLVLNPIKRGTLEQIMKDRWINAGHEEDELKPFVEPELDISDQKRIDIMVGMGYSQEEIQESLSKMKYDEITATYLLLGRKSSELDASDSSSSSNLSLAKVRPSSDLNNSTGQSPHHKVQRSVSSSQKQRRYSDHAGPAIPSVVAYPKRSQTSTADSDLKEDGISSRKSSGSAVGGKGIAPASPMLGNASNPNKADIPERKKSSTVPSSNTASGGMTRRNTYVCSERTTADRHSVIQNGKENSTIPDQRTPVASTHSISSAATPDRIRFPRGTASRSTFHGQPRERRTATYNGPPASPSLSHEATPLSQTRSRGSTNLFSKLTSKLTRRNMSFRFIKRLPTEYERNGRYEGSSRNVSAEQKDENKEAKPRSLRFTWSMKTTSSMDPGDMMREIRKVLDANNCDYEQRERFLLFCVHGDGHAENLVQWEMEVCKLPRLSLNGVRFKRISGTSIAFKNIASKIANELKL
Sequence of Serine/threonine-protein kinase VRK1 (Q99986 whole entry): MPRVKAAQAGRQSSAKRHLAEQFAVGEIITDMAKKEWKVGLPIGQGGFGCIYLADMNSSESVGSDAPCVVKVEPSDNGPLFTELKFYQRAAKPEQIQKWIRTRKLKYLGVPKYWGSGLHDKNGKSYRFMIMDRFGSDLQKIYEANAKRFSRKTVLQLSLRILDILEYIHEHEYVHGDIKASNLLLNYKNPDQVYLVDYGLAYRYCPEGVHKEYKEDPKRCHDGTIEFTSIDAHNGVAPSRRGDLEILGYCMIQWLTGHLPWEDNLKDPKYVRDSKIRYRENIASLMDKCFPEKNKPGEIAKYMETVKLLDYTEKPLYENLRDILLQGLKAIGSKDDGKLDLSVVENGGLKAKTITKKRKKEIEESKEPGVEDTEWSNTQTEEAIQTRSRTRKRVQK

In general, IC50 refers to the concentration that gives 50% inhibition. In the case of `Cc1ccccc1Nc1ccnc2[nH]c3ccccc3c12`, in test [1], the 50% inhibitory concentration (IC50) entry was “Not Active”.

For orientation: GI50 means the concentration giving 50% growth inhibition. Low values mean greater sensitivity of the cells, high ones lower sensitivity of the cells. Consider `Oc1cccc(Nc2ccnc3[nH]c4ccccc4c23)c1`, for which the GI50 is 0.99 µM in the test on MCF7, 1.02 µM in test [2] and 1.58 µM in test [3]. The half-maximal inhibitory concentration (IC50) was > 10 µM in [4]; > 10 µM in test [5]; > 10 µM in test [6]; > 10 µM in test [7]; > 10 µM in [8]; 0.00315 µM in test [1] (read-out: IC50). For the same molecule, the concentration for half-maximal inhibition (IC50) in [9], in test [10], in [11], in test [12], in test [13] and in test [14] was > 10 µM throughout. Besides, the IC50 (in [15]; at Myotonin-protein kinase; in [16]; in [17]; in test [18]; in test [19]) was > 10 µM throughout. Also, the IC50 in test [20], in test [21], in test [22], in test [23], in [24] and in test [25] was > 10 µM in each case. In addition, the IC50 in test [26] is > 10 µM; in [27] it was > 10 µM; in test [28], > 10 µM; in test [29] it was > 10 µM; in test [30], > 10 µM; in test [31], 3.04 µM.

For `Clc1cccc(Nc2ccnc3[nH]c4ccccc4c23)c1`, the IC50 in test [1] (read-out: IC50) was determined as 0.00475 µM.

Take `Clc1ccc(Nc2ccnc3[nH]c4ccccc4c23)cc1`: in test [1], the IC50 entry is recorded as “Not Active”.

With `FC(F)(F)c1cccc(Nc2ccnc3[nH]c4ccccc4c23)c1`, the IC50 in test [1] (read-out: IC50) came out at 0.0594 µM.

As to `CSc1cccc(Nc2ccnc3[nH]c4ccccc4c23)c1`, the IC50 entry in test [1] is “Not Active”.

On to `COc1cccc(Nc2ccnc3[nH]c4ccccc4c23)c1`, for which the 50% inhibitory concentration (IC50) entry in test [1] is listed as “Not Active”.

For `CCOc1cccc(Nc2ccnc3[nH]c4ccccc4c23)c1`, the half-inhibitory concentration (IC50) in test [1] (read-out: IC50) is 0.155 µM.

For the molecule `O=[N+]([O-])c1cccc(Nc2ccnc3[nH]c4ccccc4c23)c1`, the IC50 in [1] (read-out: IC50) worked out at 0.00565 µM.

In the case of `COc1ccc(Nc2ccnc3[nH]c4ccccc4c23)cc1`, the half-inhibitory concentration (IC50) in test [1] (read-out: IC50) was 0.19 µM.

As to `Cc1ccc(Nc2ccnc3[nH]c4ccccc4c23)cc1Cl`, the IC50 in [1] (read-out: IC50) stood at 0.0756 µM.

For the molecule `Fc1ccc(Nc2ccnc3[nH]c4ccccc4c23)cc1Cl`, the concentration for 50% growth inhibition (GI50) with MCF7 was 8.12 µM; in test [2], 10.2 µM; in [3], > 100 µM. The IC50 in test [1] (read-out: IC50) was 0.0695 µM.

`Clc1cc(Cl)cc(Nc2ccnc3[nH]c4ccccc4c23)c1`: the half-inhibitory concentration (IC50) in test [1] (read-out: IC50) is 0.0534 µM.

Regarding `COc1cc(Nc2ccnc3[nH]c4ccccc4c23)ccc1Br`, the IC50 in test [1] (read-out: IC50) was determined as 0.00441 µM.

As for `CCOc1cc(Nc2ccnc3[nH]c4ccccc4c23)ccc1Br`, the IC50 in test [1] (read-out: IC50) is 0.154 µM.
